# Sampled rows, rich in hits. Any-hit rate of the full collection: about 2.2%.
# APJ antagonist = blocks the human apelin receptor APJ; CHO-K1 APJ beta-arrestin complementation, luminescence; inhibition, % at 20 µM; actives 0.32% (n = 330,000);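 active means inhibition above about 40% at 20 µM, limit read from the data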;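 further: cells challenged with 10 nM apelin-13 agonist together with compound; plate controls were apelin-13 plus DMSO wells for no effect and DMSO wells lacking apelin-13 for full effect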
# HTR2A ag = mouse HTR2A agonism via beta-arrestin recruitment. P35363. CHO-K1 mHTR2A beta-arrestin complementation, luminescence; percent of 30 µM serotonin response. activation, % at 7.6 µM. actives 0.66% (n = 360,000). AID 624169;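 active means activation above a run cutoff, the mean activation of all tested compounds plus 3 SD, cut at about 14% in these data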;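 further: 0% = plate median of compound wells and 100% = 30 µM serotonin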
# Target sequence (P35363 whole entry, looked up): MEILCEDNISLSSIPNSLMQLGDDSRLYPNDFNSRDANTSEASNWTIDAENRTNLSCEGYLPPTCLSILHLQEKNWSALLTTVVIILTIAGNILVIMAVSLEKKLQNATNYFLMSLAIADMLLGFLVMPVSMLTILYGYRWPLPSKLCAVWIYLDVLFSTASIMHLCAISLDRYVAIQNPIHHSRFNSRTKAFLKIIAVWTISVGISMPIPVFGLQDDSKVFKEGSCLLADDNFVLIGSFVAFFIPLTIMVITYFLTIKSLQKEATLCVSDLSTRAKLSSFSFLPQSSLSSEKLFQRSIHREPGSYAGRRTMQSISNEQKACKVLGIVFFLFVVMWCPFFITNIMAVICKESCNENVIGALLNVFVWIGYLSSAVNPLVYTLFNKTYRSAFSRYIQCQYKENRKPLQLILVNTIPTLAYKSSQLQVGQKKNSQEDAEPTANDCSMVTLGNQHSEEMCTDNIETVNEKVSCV
# CXCR6 block = inhibitors of human CXCR6 receptor; O00574; inhibition, % at 20 µM; AID 602244; CHO-K1 PathHunter CXCR6 beta-arrestin, luminescence; actives 0.36% (n = 360,000); in the data active means inhibition above about 34%, passing the limit was not always enough;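 further: antagonist mode with CXCL16 agonist at 10 nM final; 0% = 10 nM CXCL16 with DMSO and 100% = unstimulated wells without agonist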
# EBI2 antag = blocks human EBI2 receptor beta-arrestin signaling | P32249 | inhibition, % at 5 µM | EBI2 beta-arrestin recruitment, luminescence, 7a,25-OHC stimulated | AID 651636 | actives 0.81% (n = 360,000); in the data active means inhibition above about 38%;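 further: enzyme fragment complementation signal reports receptor beta-arrestin coupling in cells; 0% = agonist plus DMSO wells and 100% = wells without agonist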
# APJ ag = APJ receptor agonism; CHO-K1 APJ PathHunter beta-arrestin, luminescence; 0% DMSO wells, 100% apelin; activation, % at 20 µM; actives 0.11% (n = 330,000);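 active means activation more than six SD over the plate average, tested at 20 µM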;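 further: 0% = DMSO alone and 100% = apelin-13 at 10 nM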
#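 Material: engineered CHO-K1 APJ arrestin reporter cells; amount: 1000 CHO-K1 reporter cells seeded per well; incubation: compound stimulation 90 min at 25 °C, detection 60 min; signal: luminescent beta-gal fragment complementation, chemiluminescent substrate; read-out basis: APJ agonist activity; controls: DMSO-only wells as negative, 10 nM Apelin-13 as positive control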
# CCR6 antagonist = CCR6 (human) receptor antagonism; CHO-K1 CCR6 PathHunter beta-arrestin, luminescence, CCL20-stimulated; actives 0.49% (n = 340,000); P51684; inhibition, % at 20 µM;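 active means compounds whose inhibition of the agonist-driven luminescence signal at 20 µM reaches about 50%, limit read from the data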;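 further: cells stimulated with CCL20 at 14 nM final; plate controls were DMSO with CCL20 for no effect and DMSO without agonist for full effect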
# EBI2 conf = confirmation of human EBI2 receptor antagonists. shares compounds with EBI2 antag. EBI2 beta-arrestin luminescence, 7a,25-OHC antagonism. inhibition, % at 5 µM. actives 29% (n = 2,400);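 active means inhibition of at least 50%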
# EBI2 agonist = activates EBI2, counter-screen for EBI2 antagonists. shares compounds with EBI2 antag. EBI2-expressing cells, agonist mode, luminescence, 60 min; 0% vehicle, 100% 7α,25-dihydroxycholesterol control. activation, % at 5 µM. 2,400 tested, under 10 active. AID 652000;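 active means activation of at least 50%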
# bGal cs = inhibits E. coli beta-galactosidase, counter-screen for EBI2 antagonists. purified beta-galactosidase, luminescent Galacton Star, 15 min. inhibition, % at 5 µM. AID 652176. actives 1% (n = 2,400). shares compounds with EBI2 antag;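 active means replicate-average signal at least 3 plate SD below neutral wells, shown as high inhibition, flagging enzyme-inhibiting false positives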;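 further: 0% = DMSO wells with enzyme and 100% = wells lacking enzyme; higher means stronger loss of beta-gal luminescence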
# * = called active by the depositor; . = no result given.
SMILES,APJ antagonist,HTR2A ag,CXCR6 block,EBI2 antag,APJ ag,CCR6 antagonist,EBI2 conf,EBI2 agonist,bGal cs
O=C(COc1ccc(Cl)cc1)N1CCN(Cc2ccc([N+](=O)[O-])cc2)CC1,-1.7,-0.2,-15.4,94.3*,-6.0,9.5,78.5*,-0.3,5.3
CN1C[C@H](CNC(=O)OCc2ccccc2)C[C@@H]2c3cccc4c3c(cn4C)C[C@H]21,12.7,-1.4,2.2,2.6,7.3,-3.9,.,.,.
COc1cccc(OCC(=O)N2CCN(C)CC2)c1,-9.3,-1.4,3.7,-3.5,-1.7,-2.0,.,.,.
COC(=O)C1=C(c2ccc(F)cc2OCc2ccccc2)C[C@@H]2CC[C@H]1N2C(=O)N1CCC(O)(c2ccc(Cl)cc2)CC1,1.0,-4.6,8.2,52.4*,-1.8,7.0,16.1,2.7,-14.8
CCC(C)N1CCN(C(=O)COc2ccc3ccccc3c2)CC1 (stereo not drawn),26.0,-7.2,1.9,90.6*,-0.2,8.2,73.9*,0.7,4.6
O=C(c1cc2cc(Cl)ccc2[nH]1)N1CCC2(CC1)OCCO2,6.4,9.3,-6.6,87.9*,5.2,10.0,66.1*,2.5,-1.3
O=[N+]([O-])c1cccc(CN2CCN(Cc3ccc(Cl)cc3)CC2)c1,14.3,-4.6,-8.6,3.1,-2.9,10.9,.,.,.
COc1ccc(OCC(=O)N2CCN(Cc3nc4cc([N+](=O)[O-])ccc4n3C)CC2)cc1,1.3,3.0,9.8,73.7*,1.3,-14.8,38.1,-1.8,-7.7
O=C(COc1ccccc1)N1CCN(CCN2C(=O)c3cccc4cccc(c34)C2=O)CC1,-16.6,-0.7,0.6,49.9*,1.6,8.2,16.4,0.8,4.0
CN(Cc1cccc(-c2ccncc2)c1)C(=O)Oc1ccccc1Cc1ccccc1,.,-0.7,12.6,18.4,.,.,.,.,.
CCOC(=O)c1cncn1C(C)c1ccccc1 (stereo not drawn),-8.4,5.9,-6.0,47.9*,0.6,5.8,36.5,-0.5,6.6
CCOC(=O)[C@]12Cc3cc(C)ccc3[C@H]1N(Cc1ccccc1)C(=O)c1cc(OC)ccc12,.,-3.2,8.0,11.8,.,.,.,.,.
COCCNC(=O)c1c(N)n(CCC(C)C)c2nc3ccccc3nc12,34.5,1.0,-2.1,20.2,-10.6,14.1,.,.,.
COc1ccc(C(=O)C2CCCN(CCc3ccccc3)C2)cc1OC (stereo not drawn),.,2.1,1.6,0.7,.,.,.,.,.
COc1ccc(OCC(=O)N2CCN(CC3CC4C=CC3C4)CC2)cc1 (stereo not drawn),16.0,-2.5,-1.9,83.3*,-2.0,-10.0,56.1*,0.8,2.4
COc1ccc(C(c2nnnn2-c2ccc(OC)cc2)N2CCC(n3c(=O)[nH]c4ccccc43)CC2)cc1 (stereo not drawn),.,1.0,6.3,-21.3,.,.,.,.,.
COC(=O)C1=C(c2ccc(OCc3ccccc3)cc2)C[C@@H]2CC[C@H]1N2C(=O)NCc1ccc(OC)cc1,.,-4.8,6.1,24.3,.,.,.,.,.
CC1=CC(C)CC(C)OC(=O)CC(c2ccc(O)cc2)NC(=O)C(Cc2c(Br)[nH]c3ccccc23)N(C)C(=O)C(C)NC(=O)C(C)C1 (stereo not drawn),.,7.4,9.9,-34.2,.,18.9,.,.,.
Cc1ccc(OCC(=O)N2CCN(C3CCC(c4ccccc4)CC3)CC2)cc1 (stereo not drawn),10.6,2.2,-2.0,82.1*,-2.3,2.6,64.3*,1.6,1.8
CCc1ccc(OCC(=O)N2CCN(Cc3ccc4c(c3)OCO4)CC2)cc1,4.0,4.7,-8.8,82.0*,-5.2,-5.4,52.9*,0.4,5.6
CCOC(=O)C1(c2ccccc2)CCN(CCC(=O)Nc2cccc(Br)c2)CC1,10.3,-15.4,-7.1,59.1*,-1.8,14.3,26.8,0.4,0.9
CCOC(=O)[C@]12Cc3cc(C)ccc3[C@H]1N(C1CCCCC1)C(=O)c1ccccc12,.,6.7,16.1,60.1*,.,.,6.6,2.2,-11.5
CCOC(=O)[C@]12Cc3ccc(C)cc3[C@H]1N(C1CCCCC1)C(=O)c1ccccc12,.,4.7,19.2,64.4*,.,.,10.8,0.6,-7.6
c1ccc(CNCCc2ccc3c(c2)OCO3)nc1,3.3,4.0,-3.9,-16.4,-6.3,-2.6,.,.,.
CN1CCN(C(=O)COc2ccc(Oc3ccccc3)cc2)CC1,-19.0,-2.6,4.6,-4.2,-1.2,7.0,.,.,.
SMILES,APJ antagonist,HTR2A ag,CXCR6 block,EBI2 antag,APJ ag,CCR6 antagonist,EBI2 conf,EBI2 agonist,bGal cs
Cc1cccc(C)c1-n1nnnc1C(c1cccc2ccccc12)N1CCC2(CC1)C(=O)NCN2c1ccccc1 (stereo not drawn),.,-1.8,-6.6,-5.9,.,.,.,.,.
Cc1cccc(C)c1-n1nnnc1C(c1cccc2ccccc12)N1CCC(n2c(=O)[nH]c3ccccc32)CC1 (stereo not drawn),.,1.8,2.7,42.3*,.,.,34.6,-0.6,-18.4
COc1ccc(CN2CCN(C(=O)COc3ccc4ccccc4c3)CC2)c(OC)c1,4.6,-7.2,-6.4,77.8*,-3.7,13.4,68.8*,1.6,8.0
Cc1c(CCC(=O)N2C[C@H]3C[C@@H](C2)c2cccc(=O)n2C3)c(=O)oc2c(C)c(O)ccc12,.,-2.0,6.4,-1.0,.,.,.,.,.
CCOC(=O)[C@]12Cc3c(cc(OC)c(OC)c3OC)[C@H]1N(C1CCCCC1)C(=O)c1ccccc12,.,12.7,11.1,71.4*,.,.,-0.8,6.0,-10.6
Cc1ccc(OCC(=O)N2CCN(Cc3cccnc3)CC2)cc1,4.0,0.8,-10.7,52.7*,-0.9,-5.2,13.2,-0.7,-8.0
COC(=O)C1=C(c2ccc(OCc3ccccc3)cc2)C[C@@H]2CC[C@H]1N2C(=O)NCc1cccc(OC)c1,-7.6,-8.9,15.1,57.3*,-1.6,16.3,54.1*,-0.9,6.1
CCOP(=O)(NC(C)C)Oc1ccc(SC)c(C)c1 (stereo not drawn),.,4.2,1.6,-2.2,.,13.9,.,.,.
Cc1cc(N(CCCl)CCCl)ccc1C=NNC(=O)Cc1cc(=O)oc2cc(O)ccc12,.,8.0,2.7,6.4,.,27.7,.,.,.
Cc1cccc(OCC(=O)N2CCN(Cc3cccnc3)CC2)c1,-16.8,2.3,-4.5,10.7,-1.0,0.6,.,.,.
C[C@]12CCC3C(CC[C@H]4C[C@@H](O)CC[C@]34C)C1CC[C@@H]2OC(=O)[C@H](N)CCCCN (stereo partly drawn),-0.8,-1.2,-2.5,-0.4,14.1,1.6,.,.,.
COc1ccc(CCn2c(O)c(C=NCc3cccnc3)c(=O)[nH]c2=O)cc1OC,6.6,-0.5,5.2,-6.3,-0.1,12.5,.,.,.

# Screening results from PubChem BioAssay.
